Data set [1] concerns Candida tropicalis. Put plainly: Antifungal activity against Candida tropicalis ATCC 750 after 72 hrs by broth microdilution method. Format: functional. The note with it: ATCC 750, 72 h. Put shortly:
(§1)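 CLSI broth microdilution against yeasts (M27-A3) and filamentous fungi (M38-A2). Read-outs: IC50 (concentration giving 50% growth inhibition), MIC, and MFC (minimum fungicidal concentration), all in μg/mL. Assay done twice in triplicate.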
Background: Dilution methods test growth across graded concentrations, often in twofold steps.

The subject of data set [2] is Candida albicans. Put plainly: Antifungal activity against Candida albicans ATCC 24433 after 72 hrs by broth microdilution method. Format: functional. The conditions noted are these: ATCC 24433, 72 h. Put shortly:
as §1

The test system of data set [3] is Candida albicans. Briefly: Antifungal activity against Candida albicans ATCC 10231 after 72 hrs by broth microdilution method. It counts as functional. The note with it: ATCC 10231, 72 h. Put shortly: as §1
Data set [4] concerns Candida albicans. Briefly: Antifungal activity against Candida albicans ATCC 24433 after 24 to 36 hrs by broth microdilution method. It counts as functional, organism-based. The gist of the method: as §1
Data set [5] relates to Nakaseomyces glabratus. Briefly: Antifungal activity against Candida glabrata NCYC 388 after 24 to 36 hrs by broth microdilution method. Format: functional, organism-based. Put shortly:
as §1

The test system of data set [6] is Aspergillus niger. Put plainly: Antifungal activity against Aspergillus niger ATCC 10578 after 48 hrs by broth microdilution method. Format: functional, organism-based. The note with it: ATCC 10578, 48 h. Put shortly:
as §1

A short description of data set [7]: Metabolic stability in human liver microsomes after 30 mins by LC-MS/MS analysis. It counts as ADME. The note with it: read-out: Stability. Put shortly:
(§2)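 Test compounds were incubated 30 min with liver microsomes (human or mouse, per line), and values are reported as % metabolic stability after 30 min.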
Background: Liver microsomes are vesicles of endoplasmic reticulum, rich in cytochrome P450 enzymes.

Data set [8] has as its system Candida albicans. Put plainly: Antifungal activity against Candida albicans ATCC 10231 after 24 to 36 hrs by broth microdilution method. Format: functional, organism-based. The gist of the method:
as §1

A short description of data set [9]: Toxicity in human RBC assessed as hemolysis upto 128 ug/ml. Format: cell-based. The conditions noted are these: erythrocyte.
Data set [10] deals with Candida tropicalis. Put plainly: Antifungal activity against Candida tropicalis ATCC 750 after 24 to 36 hrs by broth microdilution method. It counts as functional, organism-based. The gist of the method:
as §1

Data set [11] deals with Cryptococcus neoformans. Briefly: Antifungal activity against Cryptococcus neoformans ATCC 34664 after 72 hrs by broth microdilution method. Format: functional. The note with it: ATCC 34664, 72 h. The gist of the method: as §1
In data set [12] the test system is Nakaseomyces glabratus. Briefly: Antifungal activity against Candida glabrata NCYC 388 after 72 hrs by broth microdilution method. Format: functional. The conditions noted are these: NCYC 388, 72 h. The gist of the method: as §1
Data set [13] is described as follows: Metabolic stability in mouse liver microsomes after 30 mins by LC-MS/MS analysis. Format: ADME. The conditions noted are these: read-out: Stability. The gist of the method: as §2
For data set [14], the system named is Cryptococcus neoformans. Briefly: Antifungal activity against Cryptococcus neoformans ATCC 34664 after 24 to 36 hrs by broth microdilution method. Format: functional, organism-based. Put shortly:
as §1

Data set [15] deals with Aspergillus niger. Briefly: Antifungal activity against Aspergillus niger ATCC 10578 after 72 hrs by broth microdilution method. Format: functional. The note with it: ATCC 10578, 72 h. Put shortly: as §1
The nature of data set [16]: Toxicity in human RBC assessed as partial hemolysis at 256 ug/ml. It counts as cell-based. The conditions noted are these: erythrocyte.

Each structure is given as a SMILES string. Converted amounts (≈) assume the structure as drawn.

`CC(Cc1ccc([Si](C)(C)C)cc1)CN1CC[Si](C)(C)CC1` (stereo unspecified): the MFC (in general, the lowest tested concentration that kills the fungus rather than only halting it) with Candida tropicalis [1] is over 256 µg/mL; with Candida albicans [2], 8 µg/mL (≈ 24 µM); in the data set on Candida albicans [3], 4 µg/mL (≈ 12 µM); in the data set with Cryptococcus neoformans [11], 64 µg/mL (≈ 192 µM); in the data set on Nakaseomyces glabratus [12], 16 µg/mL (≈ 48 µM); against Aspergillus niger [15] it was over 256 µg/mL. Also, the IC50 – broadly, the concentration needed to halve the response being measured – with Candida albicans [4] worked out at 1.25 µg/mL (≈ 3.75 µM); in the data set on Nakaseomyces glabratus [5], 1.75 µg/mL (≈ 5.24 µM); with Aspergillus niger [6], 0.5 µg/mL (≈ 1.5 µM); in the data set with Candida albicans [8] it was 0.45 µg/mL (≈ 1.35 µM); in the data set with Candida tropicalis [10], 44.8 µg/mL (≈ 134 µM); in the data set with Cryptococcus neoformans [14] it was 1.98 µg/mL (≈ 5.93 µM). In addition, the MIC (commonly the least concentration at which growth counts as inhibited) turned out to be 4 µg/mL (≈ 12 µM) in the data set with Candida albicans [4]; 8 µg/mL (≈ 24 µM) against Nakaseomyces glabratus [5]; 2 µg/mL (≈ 5.99 µM) with Aspergillus niger [6]; 1 µg/mL (≈ 3 µM) with Candida albicans [8]; 64 µg/mL (≈ 192 µM) in the data set with Candida tropicalis [10]; 8 µg/mL (≈ 24 µM) against Cryptococcus neoformans [14]. For the same compound, the figures for the remaining at 0.5 h in data set [7] and in data set [13] were 44.5% and 17.3%, respectively. Moreover, the Activity result in data set [9] is given as “Non-toxic”.
On to `CC(Cc1ccc([Si](C)(C)C)cc1)CN1CCC(O)CC1` (stereo unspecified), for which the MFC is 256 µg/mL (≈ 838 µM) against Candida tropicalis [1]; 2 µg/mL (≈ 6.55 µM) in the data set with Candida albicans [2]; 4 µg/mL (≈ 13.1 µM) in the data set on Candida albicans [3]; 16 µg/mL (≈ 52.4 µM) against Cryptococcus neoformans [11]; 8 µg/mL (≈ 26.2 µM) against Nakaseomyces glabratus [12]; 256 µg/mL (≈ 838 µM) against Aspergillus niger [15]. The IC50 was 0.396 µg/mL (≈ 1.3 µM) in the data set with Candida albicans [4]; 0.196 µg/mL (≈ 0.641 µM) with Nakaseomyces glabratus [5]; 0.25 µg/mL (≈ 0.818 µM) in the data set on Aspergillus niger [6]; 0.19 µg/mL (≈ 0.622 µM) in the data set with Candida albicans [8]; 0.198 µg/mL (≈ 0.648 µM) in the data set on Candida tropicalis [10]; 0.93 µg/mL (≈ 3.04 µM) in the data set with Cryptococcus neoformans [14]. The MIC against Candida albicans [4] turned out to be 1 µg/mL (≈ 3.27 µM); against Nakaseomyces glabratus [5], 0.5 µg/mL (≈ 1.64 µM); in the data set on Aspergillus niger [6] it was 0.5 µg/mL (≈ 1.64 µM); against Candida albicans [8] it was 0.25 µg/mL (≈ 0.818 µM); with Candida tropicalis [10] it was 4 µg/mL (≈ 13.1 µM); against Cryptococcus neoformans [14], 2 µg/mL (≈ 6.55 µM). Further, the values for the Activity entry in data set [16] and in data set [9] were “Toxic” and “Non-toxic”, respectively.
Consider `CC(Cc1ccc([Si](C)(C)C)cc1)CN1CCOCC1` (stereo unspecified), for which the MFC is 16 µg/mL (≈ 54.9 µM) against Candida tropicalis [1]; 8 µg/mL (≈ 27.4 µM) in the data set with Candida albicans [2]; 8 µg/mL (≈ 27.4 µM) against Candida albicans [3]; 2 µg/mL (≈ 6.86 µM) against Cryptococcus neoformans [11]; 16 µg/mL (≈ 54.9 µM) in the data set on Nakaseomyces glabratus [12]; over 256 µg/mL in the data set on Aspergillus niger [15]. Also, the IC50 worked out at 0.74 µg/mL (≈ 2.54 µM) with Candida albicans [4]; 0.144 µg/mL (≈ 0.494 µM) in the data set on Nakaseomyces glabratus [5]; 106 µg/mL (≈ 363 µM) in the data set with Aspergillus niger [6]; 0.26 µg/mL (≈ 0.892 µM) in the data set on Candida albicans [8]; 0.5 µg/mL (≈ 1.72 µM) in the data set with Candida tropicalis [10]; 0.125 µg/mL (≈ 0.429 µM) in the data set with Cryptococcus neoformans [14]. The MIC turned out to be 1 µg/mL (≈ 3.43 µM) in the data set with Candida albicans [4]; 0.5 µg/mL (≈ 1.72 µM) in the data set on Nakaseomyces glabratus [5]; 128 µg/mL (≈ 439 µM) in the data set on Aspergillus niger [6]; 0.5 µg/mL (≈ 1.72 µM) in the data set on Candida albicans [8]; 8 µg/mL (≈ 27.4 µM) with Candida tropicalis [10]; 0.5 µg/mL (≈ 1.72 µM) in the data set on Cryptococcus neoformans [14]. Further, the results for the remaining at 0.5 h in data set [7] and in [13] were 26% and 5.1%, respectively.

The values are drawn from ChEMBL document CHEMBL3751707, “Silicon Incorporated Morpholine Antifungals: Design, Synthesis, and Biological Evaluation” (ACS Med Chem Lett, 2015).
